Data set [1] deals with Human alphaherpesvirus 1. The data set can be described thus: Antiviral activity against Herpes simplex virus 1 KOS infected in human HEL cells assessed as inhibition of virus-induced cytopathic effect after 4 days by microscopic analysis. The format is functional, organism-based. As to conditions: Human alphaherpesvirus 1, KOS, 96 h. (Cytopathic effects are the visible damage that an infection or toxin causes in cultured cells.)

The subject of data set [2] is Human alphaherpesvirus 1. Put plainly: Antiviral activity against acyclovir-resistant TK-deficient Herpes simplex virus-1 KOS infected in human HEL cells assessed as inhibition of virus-induced cytopathic effect after 4 days by microscopic analysis. The format is functional, organism-based. To be noted: Human alphaherpesvirus 1, KOS, 96 h.
Data set [3] concerns Felid alphaherpesvirus 1. The data set can be described thus: Antiviral activity against Feline herpesvirus infected in cat CRFK cells assessed as inhibition of virus-induced cytopathic effect after 4 days by microscopic analysis. The format is functional, organism-based. To be noted: Felid alphaherpesvirus 1, CRFK, 96 h. Summed up:
(§1)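 Confluent monolayers (CRFK for feline herpes virus; HEL for HSV-2 G) were inoculated with 100 CCID50 of virus in the presence of compound at 200, 40, 8, … μM. Cytopathicity was scored once it was complete in untreated infected controls.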

The test system of data set [4] is Human alphaherpesvirus 2. The data set can be described thus: Antiviral activity against Herpes simplex virus-2 G infected in human HEL cells assessed as inhibition of virus-induced cytopathic effect after 4 days by microscopic analysis. In kind it is functional, organism-based. As to conditions: Human alphaherpesvirus 2, strain G, 96 h. The method in brief:
as §1

The subject of data set [5] is Vaccinia virus. The data set can be described thus: Antiviral activity against Vaccinia virus infected in human HEL cells assessed as inhibition of virus-induced cytopathic effect after 4 days by microscopic analysis. The format is functional, organism-based. As to conditions: Orthopoxvirus vaccinia, 96 h.
A short description of data set [6]: Cytotoxicity against human HEL cells assessed as alteration of normal cell morphology by microscopic analysis. The format is cell-based. Summed up: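 Uninfected HEL cells were examined under the microscope. The minimum cytotoxic concentration is the lowest concentration causing a detectable alteration of normal cell morphology.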
Data set [7] is described as follows: Cytotoxicity against cat CRFK cells by colorimetric formazan-based MTS assay. In kind it is cell-based, Felis catus. As to conditions: crfk. A general note: Formazan colour is commonly taken as a measure of viable cells.
The subject of data set [8] is Human alphaherpesvirus 3. The data set can be described thus: Antiviral activity against Varicella-zoster virus YS expressing thymidine kinase infected in human HEL cells assessed as reduction in the virus plaque formation. As to conditions: Human alphaherpesvirus 3, YS. In kind it is functional, organism-based.
Data set [9] has as its system Human alphaherpesvirus 3. Put plainly: Antiviral activity against Varicella-zoster virus OKA expressing thymidine kinase infected in human HEL cells assessed as reduction in the virus plaque formation. The format is functional, cell-based. To be noted: Human alphaherpesvirus 3, strain Oka vaccine.
In data set [10] the test system is Human alphaherpesvirus 3. The data set can be described thus: Antiviral activity against thymidine kinase-deficient Varicella-zoster virus 07-1 infected in human HEL cells assessed as reduction in the virus plaque formation. The format is functional, organism-based. To be noted: Human alphaherpesvirus 3, 07-1, HEL.
For data set [11], the system named is Human alphaherpesvirus 3. The data set can be described thus: Antiviral activity against thymidine kinase-deficient Varicella-zoster virus YS/R infected in human HEL cells assessed as reduction in the virus plaque formation. The format is functional, organism-based. To be noted: Human alphaherpesvirus 3, YS/R.
Data set [12] concerns Human betaherpesvirus 5. Put plainly: Antiviral activity against Human cytomegalovirus AD-169 infected in human HEL cells assessed as reduction in the virus plaque formation. The format is functional, organism-based. To be noted: Human betaherpesvirus 5, AD169, HEL. The method in brief:
(§2)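 HEL cells were infected with 100 PFU of HCMV (AD-169 or Davis) in the presence of compound.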

Data set [13] concerns Human betaherpesvirus 5. Put plainly: Antiviral activity against Human cytomegalovirus Davis infected in human HEL cells assessed as reduction in the virus plaque formation. The format is functional, organism-based. As to conditions: Human betaherpesvirus 5, Davis. The method in brief:
as §2

Data set [14] has as its system HEL. Put plainly: Cytotoxicity against human HEL cells by colorimetric formazan-based MTS assay. The format is cell-based.
Data set [15] deals with T1, Thymidine kinase (Human alphaherpesvirus 1, UniProt Q9QNF7).
T1 sequence (Q9QNF7 whole entry): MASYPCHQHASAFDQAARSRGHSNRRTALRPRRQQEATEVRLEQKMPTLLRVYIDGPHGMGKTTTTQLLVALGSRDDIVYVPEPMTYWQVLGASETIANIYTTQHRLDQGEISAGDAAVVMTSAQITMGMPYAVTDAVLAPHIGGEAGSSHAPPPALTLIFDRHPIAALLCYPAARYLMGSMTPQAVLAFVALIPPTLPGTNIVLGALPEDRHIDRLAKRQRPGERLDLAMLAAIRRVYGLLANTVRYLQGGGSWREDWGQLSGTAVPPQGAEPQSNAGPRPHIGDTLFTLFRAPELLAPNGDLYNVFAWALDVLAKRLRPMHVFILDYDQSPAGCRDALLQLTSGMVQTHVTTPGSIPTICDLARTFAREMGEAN
Put plainly: Inhibition of Herpes simplex virus-1 thymidine kinase-mediated phosphorylation of [methyl-3H]dThd at 1 uM after 30 mins by scintillation counting.

The nature of data set [16]: Inhibition of Varicella-zoster virus thymidine kinase-mediated phosphorylation of [methyl-3H]dThd at 1 uM after 30 mins by scintillation counting. On the set-up: species or system Human alphaherpesvirus 3.
Data set [17] concerns the target T2, Thymidine kinase (Feline herpesvirus 1, UniProt P13159).
T2 sequence (P13159 whole entry): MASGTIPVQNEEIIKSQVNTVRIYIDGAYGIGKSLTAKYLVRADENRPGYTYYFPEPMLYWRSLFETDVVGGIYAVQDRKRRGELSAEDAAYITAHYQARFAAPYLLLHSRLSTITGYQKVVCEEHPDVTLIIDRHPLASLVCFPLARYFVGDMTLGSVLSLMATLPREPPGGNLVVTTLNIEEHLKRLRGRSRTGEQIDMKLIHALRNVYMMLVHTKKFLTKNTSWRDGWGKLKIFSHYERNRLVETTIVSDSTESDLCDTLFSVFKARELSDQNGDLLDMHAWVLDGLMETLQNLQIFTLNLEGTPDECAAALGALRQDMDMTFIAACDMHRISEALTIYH
Put plainly: Inhibition of Feline herpesvirus thymidine kinase assessed as phosphorylation of 1 uM [methyl-3H]dThd after 30 mins by scintillation counting. On the set-up: species or system Felid alphaherpesvirus 1.

Data set [18] deals with L1210. Put plainly: Antiproliferation activity against mouse L1210 cells after 2 days by coulter counter. In kind it is cell-based. To be noted: L1210, 48 h. Summed up:
(§3)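 L1210, FM3A, CEM or HeLa cells at 300,000–500,000 cells/mL were mixed 1:1 with compound dilutions. Incubation at 37 °C lasted 2 days (L1210, FM3A) or 3 days (CEM, HeLa), after which cells were counted with a Coulter counter.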

In data set [19] the test system is FM3A. Put plainly: Antiproliferation activity against mouse FM3A cells after 2 days by coulter counter. In kind it is cell-based. As to conditions: 48 h. Summed up: as §3
Data set [20] concerns CCRF-CEM. The data set can be described thus: Antiproliferation activity against human CEM cells after 3 days by coulter counter. To be noted: 72 h. In kind it is cell-based. The method in brief: as §3
Data set [21] deals with HeLa. The data set can be described thus: Antiproliferation activity against human HeLa cells after 3 days by coulter counter. In kind it is cell-based. To be noted: 72 h. The method in brief:
as §3

The record followed here is ChEMBL document CHEMBL1806488, “Design, synthesis and biological evaluation of 2'-deoxy-2',2'-difluoro-5-halouridine phosphoramidate ProTides” (Bioorg Med Chem, 2011).

SMILES strings stand for the structures. Bounds are passed on as bounds.

`O=c1[nH]c(=O)n([C@@H]2O[C@H](CO)[C@@H](O)C2(F)F)cc1I`: the EC50 in [1] was 16 µM; in data set [2] it was 20 µM; in data set [3], 1.2 µM; in data set [4], 64 µM; in [5] it was greater than 100 µM; in data set [8], 13 µM. Besides, the EC50 in [9] was 9.1 µM; in data set [10], greater than 50 µM; in [11] it was greater than 50 µM; in data set [12], greater than 50 µM; in [13], greater than 50 µM. Further, in data set [6], the MCC was greater than 50 µM. Besides, the CC50 in [7] and in [14] was greater than 100 µM each time. The IC50 in data set [15] is 3.5 µM; in data set [16], 19 µM; in data set [17] it was 38 µM; in [18] it was 302 µM; in data set [19] it was 409 µM; in data set [20], 154 µM. Besides, the IC50 in data set [21] amounted to 230 µM.
In the case of `O=c1[nH]c(=O)n([C@@H]2O[C@H](CO)[C@@H](O)C2(F)F)cc1Br`, the EC50 in data set [1] was 15 µM; in [2], 73 µM; in data set [3] it was 2.4 µM; in [4], greater than 100 µM; in data set [5], greater than 100 µM; in data set [8] it was 23 µM. Also, the EC50 in data set [9] was 11 µM; in data set [10], greater than 50 µM; in data set [11], greater than 50 µM; in data set [12] it was greater than 50 µM; in [13], greater than 50 µM. Besides, in data set [6], the MCC is greater than 50 µM. The CC50 in data set [7] and in [14] was greater than 100 µM each time. In addition, the IC50 in data set [15] was 7.5 µM; in data set [16], 26 µM; in data set [17] it was 34 µM; in data set [18] it was greater than 500 µM; in data set [19], greater than 500 µM; in [20], greater than 500 µM. For the same compound, in data set [21], inhibition was half-maximal at 458 µM (IC50).
`O=c1[nH]c(=O)n([C@@H]2O[C@H](CO)[C@@H](O)C2(F)F)cc1Cl`: the EC50 in data set [1] is 33 µM; in data set [2], 78 µM; in [3], 13 µM; in data set [4], no less than 100 µM; in [5], greater than 100 µM; in data set [8], greater than 50 µM. Also, the EC50 was no less than 50 µM in data set [9]; greater than 50 µM in data set [10]; greater than 50 µM in data set [11]; greater than 50 µM in [12]; greater than 50 µM in [13]. The MCC in [6] was greater than 50 µM. In addition, the CC50 in [7] and in data set [14] was greater than 100 µM each time. Besides, the IC50 was 22 µM in [15]; 35 µM in data set [16]; 93 µM in [17]; greater than 500 µM in [18]; greater than 500 µM in [19]; greater than 500 µM in data set [20]. The compound also yielded an IC50 in data set [21] of no less than 500 µM.

The term EC50 denotes the concentration needed to bring the measured effect to its halfway point. As usually defined, the CC50 is the concentration giving 50% cytotoxicity. Read a low CC50 as harm at low concentration. In general, IC50 refers to the concentration that gives 50% inhibition.
